Here are results for seven substances from ChEMBL document CHEMBL1130197, “Preparation, characterization, DNA binding, and in vitro cytotoxicity of the enantiomers of the platinum(II) complexes N-methyl-, N-ethyl- and N,N-dimethyl-(R)- and -(S)-3-aminohexahydroazepinedichloroplatinum(II)” (1997).

Type in all cases: functional
One assay deals with PC-9. The assay is described as follows: Concentration to inhibit growth of PC9 cell lines. To be noted: Homo sapiens. An outline of the steps: (§1)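 Human tumor lines grown as monolayers in RPMI 1640 with 10% FCS plus penicillin/streptomycin, at 37 °C under 7.5% CO₂, 5% O₂, 85% N₂. Cells were seeded at 5000 per well and left 24 h, then exposed for 96 h at 37 °C to complexes (saline-dissolved, final 0–200 μM). Viability was read by MTT (570 nm) or SRB (570 nm) against untreated controls, with 4 or 6 replicates. IC50 was taken from dose–response curves.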

Assay [1] can be described thus: Concentration to inhibit growth of PC9-cisR cell lines. To be noted: Homo sapiens; PC-9. An outline of the steps: as §1
The test system of another assay is BL13/0. The experiment in a line: Concentration to inhibit growth of BL13/0 cell lines. The following applies: Homo sapiens. An outline of the steps:
as §1

The subject of another assay is DU-145. The experiment in a line: Concentration to inhibit growth of DU145 cell lines. The following applies: Homo sapiens. Summed up: as §1

Consider “8,8-Platinum dichloro-7-ethyl-(6S)-1,7-diazoniabicyclo[4.2.1]nonane”, for which the Mean IC50 with PC-9 turned out to be 31 µM; in assay [1] it was 79.7 µM; with BL13/0, 19 µM; in the assay with DU-145, 21.3 µM.
The corresponding values for “8,8-Platinumdichloro-7,7-dimethyl-(6R)-1,7-diazoniabicyclo[4.2.1]nonane” are 13.5 µM, 29.3 µM, 7.7 µM and 7.3 µM.
For “8,8-Platinumdichloro-7,7-dimethyl-(6S)-1,7-diazoniabicyclo[4.2.1]nonane”, in that order: 11.8 µM, 28.7 µM, 10.2 µM and 11.5 µM.
For “8,8-Platinumdichloro-7-ethyl-(6R)-1,7-diazoniabicyclo[4.2.1]nonane”, in that order: 20 µM, 44 µM, 7.4 µM and 9.5 µM.
On to “8,8-Platinumdichloro-7-methyl-(6S)-1,7-diazoniabicyclo[4.2.1]nonane”, for which the Mean IC50 in the assay on PC-9 came to 13.7 µM; in assay [1] it was 38.3 µM; in the assay with BL13/0, 11.7 µM; with DU-145 it was 10.1 µM.
With “8,8-platinumdichloro-(6R)-1,7-diazoniabicyclo[4.2.1]nonane”, the Mean IC50 in the assay on PC-9 was 5.9 µM; in assay [1], 16 µM; in the assay with BL13/0, 1.3 µM; in the assay with DU-145, 2.9 µM.
CISPLATIN: the Mean IC50 in the assay on PC-9 was 1.4 µM; in assay [1] it was 11.7 µM; in the assay with BL13/0 it was 1.9 µM; in the assay with DU-145, 1.8 µM.
